Experimental data published in ChEMBL document CHEMBL5303300, “EUbOPEN Chemogenomics Library - Multiplex” (2023).
Several values for one entry are separate records, joined by “and”; a condition that tells them apart may be missing. Identical values can stand only once.

Test system: HEK-293T
Assay: Multiplex assay against HEK293T
Format: toxicity, cell-based
Conditions: human, number of replicates 2
Outline: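 Hoechst33342, BioTracker Green Microtubule Cytoskeleton Dye, MitoTracker Red and Annexin V Alexa Fluor 680 were added to live cells at seeding, and imaging on a CQ1 microscope at 37°C and 5% CO2 followed compound addition. Gating by CellPathfinder machine learning separated cells into Hoechst high-intensity objects or normal cells, then normal cells into healthy, pyknosed or fragmented nuclei, then pyknosed cells into mitotic or apoptotic. Per cents of healthy-nucleus cells are reported for the tubulin, mitochondrial-mass and membrane-permeability phenotypes.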

[1] = 12 h, 1 µM, compound concentration 1 uM
[2] = 12 h, 10 µM, compound concentration 10 uM
[3] = 24 h, 1 µM, compound concentration 1 uM
[4] = 24 h, 10 µM, compound concentration 10 uM
[5] = 48 h, 1 µM, compound concentration 1 uM
[6] = 48 h, 10 µM, compound concentration 10 uM

Compound: CNS(=O)(=O)c1ccc(N(C)C)c(Nc2ncnc3cc(OC)c(OC)cc23)c1
- Population Apoptotic (%) [1]: 51% and 45%
- Population Fragmented Nuclei (%) [1]: 3% and 2%
- Population Healthy Nuclei (%) [1]: 81% and 83%
- Population Hoechst High Intensity Objects (%) [1]: 5% and 8%
- Population Membrane Permeable-Phenotype (%) [1]: 2%
- Population Mitochondria Different-Phenotype (%) [1]: 17% and 12%
- Population Mitotic Cells (%) [1]: 48% and 54%
- Population Normal (%) [1]: 94% and 91%
- Population Pyknosed Nuclei (%) [1]: 14%
- Population Tubulin-Different-Phenotype (%) [1]: 37% and 34%
- Total Cell Count [1]: 547 and 550
- Population Apoptotic (%) [2]: 47% and 54%
- Population Fragmented Nuclei (%) [2]: 2% and 3%
- Population Healthy Nuclei (%) [2]: 87% and 88%
- Population Hoechst High Intensity Objects (%) [2]: 7%
- Population Membrane Permeable-Phenotype (%) [2]: 2% and 1%
- Population Mitochondria Different-Phenotype (%) [2]: 26% and 24%
- Population Mitotic Cells (%) [2]: 52% and 45%
- Population Normal (%) [2]: 92%
- Population Pyknosed Nuclei (%) [2]: 9% and 8%
- Population Tubulin-Different-Phenotype (%) [2]: 59%
- Total Cell Count [2]: 607
- Population Apoptotic (%) [3]: 45% and 47%
- Population Fragmented Nuclei (%) [3]: 5% and 7%
- Population Healthy Nuclei (%) [3]: 86% and 84%
- Population Hoechst High Intensity Objects (%) [3]: 7% and 6%
- Population Membrane Permeable-Phenotype (%) [3]: 3% and 1%
- Population Mitochondria Different-Phenotype (%) [3]: 4%
- Population Mitotic Cells (%) [3]: 54% and 52%
- Population Normal (%) [3]: 92% and 93%
- Population Pyknosed Nuclei (%) [3]: 8%
- Population Tubulin-Different-Phenotype (%) [3]: 13% and 17%
- Total Cell Count [3]: 888 and 859
- Population Apoptotic (%) [4]: 53% and 62%
- Population Fragmented Nuclei (%) [4]: 3% and 5%
- Population Healthy Nuclei (%) [4]: 89% and 87%
- Population Hoechst High Intensity Objects (%) [4]: 8% and 11%
- Population Membrane Permeable-Phenotype (%) [4]: 1%
- Population Mitochondria Different-Phenotype (%) [4]: 16% and 20%
- Population Mitotic Cells (%) [4]: 46% and 37%
- Population Normal (%) [4]: 91% and 88%
- Population Pyknosed Nuclei (%) [4]: 7%
- Population Tubulin-Different-Phenotype (%) [4]: 51% and 49%
- Total Cell Count [4]: 699 and 675
- Population Apoptotic (%) [5]: 18% and 9%
- Population Fragmented Nuclei (%) [5]: 13% and 11%
- Population Healthy Nuclei (%) [5]: 83% and 85%
- Population Hoechst High Intensity Objects (%) [5]: 7% and 8%
- Population Membrane Permeable-Phenotype (%) [5]: 5% and 3%
- Population Mitochondria Different-Phenotype (%) [5]: 0%
- Population Mitotic Cells (%) [5]: 81% and 90%
- Population Normal (%) [5]: 92% and 91%
- Population Pyknosed Nuclei (%) [5]: 3%
- Population Tubulin-Different-Phenotype (%) [5]: 5%
- Total Cell Count [5]: 2132 and 1975
- Population Apoptotic (%) [6]: 20% and 37%
- Population Fragmented Nuclei (%) [6]: 11% and 8%
- Population Healthy Nuclei (%) [6]: 86% and 87%
- Population Hoechst High Intensity Objects (%) [6]: 12%
- Population Membrane Permeable-Phenotype (%) [6]: 3% and 2%
- Population Mitochondria Different-Phenotype (%) [6]: 2%
- Population Mitotic Cells (%) [6]: 80% and 62%
- Population Normal (%) [6]: 87%
- Population Pyknosed Nuclei (%) [6]: 2% and 4%
- Population Tubulin-Different-Phenotype (%) [6]: 39%
- Total Cell Count [6]: 1182 and 985

Compound: c1ccc2c(-c3coc4cc(-c5ccc(N6CCNCC6)cc5)cnc34)ccnc2c1
- Population Apoptotic (%) [1]: 49% and 54%
- Population Healthy Nuclei (%) [1]: 84% and 87%
- Population Mitotic Cells (%) [1]: 50% and 45%
- Population Normal (%) [1]: 94%
- Population Pyknosed Nuclei (%) [1]: 13% and 10%
- Population Tubulin-Different-Phenotype (%) [1]: 46% and 49%
- Total Cell Count [1]: 595 and 552
- Population Apoptotic (%) [2]: 75% and 58%
- Population Healthy Nuclei (%) [2]: 32% and 33%
- Population Mitotic Cells (%) [2]: 24% and 41%
- Population Normal (%) [2]: 82% and 84%
- Population Pyknosed Nuclei (%) [2]: 59%
- Population Tubulin-Different-Phenotype (%) [2]: 86% and 81%
- Total Cell Count [2]: 394 and 507
- Population Apoptotic (%) [3]: 36% and 45%
- Population Healthy Nuclei (%) [3]: 88% and 87%
- Population Mitotic Cells (%) [3]: 63% and 54%
- Population Normal (%) [3]: 95% and 93%
- Population Pyknosed Nuclei (%) [3]: 9%
- Population Tubulin-Different-Phenotype (%) [3]: 34% and 40%
- Total Cell Count [3]: 920 and 770
- Population Apoptotic (%) [4]: 85% and 72%
- Population Healthy Nuclei (%) [4]: 19% and 24%
- Population Mitotic Cells (%) [4]: 14% and 27%
- Population Normal (%) [4]: 82% and 80%
- Population Pyknosed Nuclei (%) [4]: 71% and 67%
- Population Tubulin-Different-Phenotype (%) [4]: 89% and 87%
- Total Cell Count [4]: 387 and 484
- Population Apoptotic (%) [5]: 13% and 18%
- Population Healthy Nuclei (%) [5]: 90% and 89%
- Population Mitotic Cells (%) [5]: 86% and 81%
- Population Normal (%) [5]: 93% and 92%
- Population Pyknosed Nuclei (%) [5]: 4% and 5%
- Population Tubulin-Different-Phenotype (%) [5]: 18% and 22%
- Total Cell Count [5]: 1932 and 1615
- Population Apoptotic (%) [6]: 90% and 79%
- Population Healthy Nuclei (%) [6]: 11% and 23%
- Population Mitotic Cells (%) [6]: 9% and 20%
- Population Normal (%) [6]: 81% and 79%
- Population Pyknosed Nuclei (%) [6]: 74% and 64%
- Population Tubulin-Different-Phenotype (%) [6]: 86% and 91%
- Total Cell Count [6]: 372 and 450
